SMILES strings stand for the structures. The campaign covered roughly 5,600 compounds. About 1,200 (21%) were called active. Inconclusive results (about 3%) are left out. Only a sample is shown. Values without a mark were called inactive.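 Rule for the calls: active = mean inhibition above about 95%, with at least 55% of replicates also reaching it (limit read from the data); inconclusive = meets just one of the two conditions; inactive = meets neither condition.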

As a reminder, the inhibition is the relative decrease from the control value, in per cent.

This experiment is described as follows: Trypanosoma cruzi growth blockers in host fibroblasts – NIH3T3 host cells, beta-gal parasites, cherry-pick, set 2, confirmation (AID 651740).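 Note: plate controls were neutral control median for no effect and positive control median for full effect.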 Conditions: T. cruzi beta-gal in NIH3T3, GalScreen luminescence, 90 h; at 2.09 µM; active compounds read high. Put shortly: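 Material: mouse NIH/3T3 fibroblasts infected with beta-galactosidase T. cruzi Tulahuen C4; medium: DMEM plus 2% fetal bovine serum, 1% PSG; dosing: single point, 100 nL compound in DMSO pinned per well; times: ≥90 h infection with compound, 60 min read delay; signal: GalScreen lysis and luminescent beta-gal signal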
For the molecule `C[C@@H]1CN([C@@H](C)CO)C(=O)c2cc(NC(=O)Nc3ccc4c(c3)OCO4)ccc2O[C@@H]1CN(C)Cc1ccc(Oc2ccccc2)cc1`, the inhibition was -1.56%.

For `CC(C)(O)C#Cc1ccc([C@@H]2[C@H](CO)N3CCCCN(C(=O)c4cccc(F)c4)C[C@@H]23)cc1`, the inhibition is -0.041%. To `C[C@@H]1CCCCO[C@H](CN(C)Cc2ccc(C(F)(F)F)cc2)[C@H](C)CN([C@H](C)CO)C(=O)c2cc(NC(=O)Nc3ccc(F)cc3)ccc2O1` belongs 117% (active); to `C[C@H](CO)N1C[C@H](C)[C@@H](CN(C)Cc2ccc(C(F)(F)F)cc2)OCCCC[C@H](C)Oc2ccc(NC(=O)C3CCCCC3)cc2C1=O`, 106% (active). To `C[C@H]1CN([C@@H](C)CO)S(=O)(=O)c2ccc(C#Cc3cccc(F)c3)cc2O[C@@H]1CN(C)S(=O)(=O)c1cn(C)cn1` belongs 24.7%; to `C[C@@H](O)C#Cc1ccc([C@@H]2[C@H](CO)N3CCCCN(S(=O)(=O)c4ccccc4)C[C@@H]23)cc1`, 12%. To `C[C@H](O)C#Cc1ccc([C@H]2[C@H]3CN(S(=O)(=O)Cc4ccccc4)CCCCN3[C@H]2CO)cc1` belongs 11.7%; to `O=C(C[C@@H]1C[C@H]2c3cc(NC(=O)C4CCC4)ccc3O[C@H]2[C@@H](CO)O1)NCc1ccc2c(c1)OCO2`, -16.2%; to `COc1ccc(S(=O)(=O)Nc2ccc3c(c2)C(=O)N([C@@H](C)CO)C[C@H](C)[C@H](CN(C)Cc2ccc(C(F)(F)F)cc2)O3)cc1`, 42.3%. In the case of `CC(C)NC(=O)Nc1ccc2c(c1)C(=O)N([C@H](C)CO)C[C@H](C)[C@H](CN(C)C(=O)Nc1ccc(C(F)(F)F)cc1)OCCCC[C@@H](C)O2`, the inhibition is 94%. With `OC[C@H]1[C@H](c2ccc(-c3cccc(F)c3)cc2)[C@@H]2CN(Cc3cncnc3)CCCCN12` the figure was 60.7%; with `C[C@@H]1CN([C@@H](C)CO)C(=O)c2cc(NC(=O)Nc3ccc(C(F)(F)F)cc3)ccc2O[C@@H](C)CCCCO[C@H]1CN(C)C(=O)c1ccccc1`, 69.7%; with `CC(C)C#Cc1ccc([C@H]2[C@H](CO)N3CCCCN(C(=O)NC(C)C)C[C@@H]23)cc1`, -8.04%. As to `COc1ccccc1C#Cc1ccc([C@@H]2[C@H](CO)N3CCCCN(C(=O)C4CC4)C[C@@H]23)cc1`, the inhibition is 64.4%.

On to `CCC(=O)N1CCCCN2[C@H](C1)[C@@H](c1ccc(-c3ccc(F)cc3)cc1)[C@@H]2CO`, for which the inhibition was -6.94%. With `C[C@@H]1CN([C@H](C)CO)C(=O)Cc2cc(NC(=O)c3ccncc3)ccc2O[C@H]1CN(C)Cc1ccc(-c2ccccc2)cc1`, the inhibition was 48.9%. For the molecule `C[C@H](CO)N1C[C@H](C)[C@@H](CN(C)S(=O)(=O)c2ccccc2)Oc2ncc(C#Cc3ccccc3F)cc2C1=O`, the inhibition was 93%. `C[C@@H]1CCCCO[C@@H](CN(C)S(=O)(=O)c2ccc(Cl)cc2)[C@H](C)CN([C@@H](C)CO)C(=O)c2cc(NC(=O)Cc3ccccc3)ccc2O1`: the inhibition was 80.6%. `O=C(Nc1cc(F)ccc1F)N1CCCCN2[C@H](CO)[C@@H](c3ccc(-c4cncnc4)cc3)[C@H]2C1`: the inhibition is 13.7%.

With `C[C@H]1CN([C@@H](C)CO)C(=O)Cc2cc(NC(=O)Cc3cn(C)c4ccccc34)ccc2O[C@@H]1CN(C)Cc1ccc(C(F)(F)F)cc1`, the inhibition is 43.7%. Take `C[C@H](CO)N1C[C@H](C)[C@H](CN(C)C(=O)Nc2ccc3c(c2)OCO3)Oc2ncc(C#Cc3cccc(F)c3)cc2C1=O`: the inhibition is 36.1%. To `COc1ccc(S(=O)(=O)N(C)C[C@H]2Oc3c(NC(=O)Nc4cccc5ccccc45)cccc3C(=O)N([C@@H](C)CO)C[C@H]2C)cc1` belongs 90.2%. `COCC(=O)N1CC[C@@H]2[C@@H](CO)Nc3ccc(-c4cccc(C#N)c4)cc3[C@@H]21`: the inhibition is 30.7%. In the case of `C[C@@H]1CN([C@@H](C)CO)S(=O)(=O)c2ccc(C#Cc3ccc(F)cc3)cc2O[C@H]1CN(C)C(=O)c1ccccn1`, the inhibition is 14.4%. With `O=C(c1ccccn1)N1CC[C@@H]2[C@H]1c1cc(-c3ccccc3)ccc1N[C@@H]2CO` the figure was 110% (active); with `C[C@@H]1CN([C@H](C)CO)C(=O)c2cc(NC(=O)Nc3ccc(F)cc3)ccc2O[C@@H](C)CCCCO[C@H]1CN(C)Cc1ccc(Cl)c(Cl)c1`, 114% (active). Take `COc1ccc(NC(=O)Nc2ccc3c(c2)C(=O)N([C@H](C)CO)C[C@H](C)[C@H](CN(C)S(=O)(=O)c2ccc(Cl)cc2)OCCCC[C@H](C)O3)cc1`: the inhibition is 107% (active). To `O=C(C1CCCC1)N1CCCCN2[C@@H](CO)[C@H](c3ccc(-c4cccc(F)c4)cc3)[C@@H]2C1` belongs 78.2%; to `COc1ccc(NC(=O)N2CC[C@@H]3[C@@H](CO)N(C)c4ccc(-c5cccc(F)c5)cc4[C@@H]32)cc1`, 106% (active); to `C[C@@H]1CN([C@H](C)CO)C(=O)Cc2cc(NC(=O)Cc3ccccc3)ccc2O[C@H]1CN(C)Cc1ccc(Oc2ccccc2)cc1`, 20.7%. For `C[C@@H]1CN([C@H](C)CO)S(=O)(=O)c2ccc(C#CC3CCCC3)cc2O[C@@H]1CN(C)Cc1cccnc1`, the inhibition was 60.2%. With `O=C(Nc1cccc(F)c1)N1CCCCN2[C@H](CO)[C@H](c3ccc(C#CC4CC4)cc3)[C@@H]2C1` the figure was 89.3%. Turning to `N#C[C@@H]1[C@@H](c2ccc(/C=C/c3ccccc3)cc2)[C@@H](CO)N1C(=O)C1CC1`, the inhibition was 68.6%.

As to `CC(C)C#Cc1ccc2c(c1)O[C@H](CN(C)Cc1ccccc1)[C@H](C)CN([C@@H](C)CO)S2(=O)=O`, the inhibition was 105% (active). In the case of `CC(C)CC#Cc1cnc2c(c1)C(=O)N([C@@H](C)CO)C[C@@H](C)[C@H](CN(C)C(=O)Cc1ccncc1)O2`, the inhibition is 29.7%.

For the molecule `C[C@H]1CCCCO[C@H](CN(C)Cc2ccccc2)[C@@H](C)CN([C@@H](C)CO)C(=O)c2cc(NC(=O)c3ccccc3)ccc2O1`, the inhibition is 68.2%. Regarding `C/C=C/c1ccc([C@H]2[C@H]3CN(S(=O)(=O)c4ccccc4)CCCCN3[C@H]2CO)cc1`, the inhibition is 40.8%. For the molecule `CCCNC(=O)N(C)C[C@@H]1Oc2ncc(C#Cc3ccccc3F)cc2C(=O)N([C@@H](C)CO)C[C@H]1C`, the inhibition is 94.5%. With `C[C@H]1CN([C@@H](C)CO)C(=O)c2ccccc2-c2ccccc2CO[C@@H]1CN(C)S(=O)(=O)c1ccc(C(F)(F)F)cc1`, the inhibition is 71.5%. With `CC(C)CC#Cc1ccc2c(c1)O[C@H](CN(C)Cc1cccnc1)[C@H](C)CN([C@@H](C)CO)S2(=O)=O` the figure was 81.2%. As for `CN1c2ccc(-c3ccccc3)cc2[C@H]2[C@H](CCN2C(=O)Cc2ccccn2)[C@H]1CO`, the inhibition is 72.9%. Take `O=C(C1CCC1)N1CCCCN2[C@H](CO)[C@H](c3ccc(-c4ccncc4)cc3)[C@@H]2C1`: the inhibition is 24.4%. On to `CN1C(=O)c2cc(NC(=O)c3cnccn3)ccc2OC[C@@H]2O[C@H](CC(=O)N[C@@H]3CCN(Cc4ccccc4)C3)CC[C@@H]21`, for which the inhibition is 93.2%. Take `COc1ccc(-c2ccc3c(c2)[C@@H]2[C@@H](CCN2C(=O)Cc2ccccn2)[C@H](CO)N3C)cc1`: the inhibition was 84.9%.

With `O=C(C[C@@H]1C[C@@H]2c3cc(NC(=O)c4ccc5c(c4)OCO5)ccc3O[C@@H]2[C@@H](CO)O1)NCc1ccc(Cl)cc1`, the inhibition is -3.27%. In the case of `COc1ccc(CN(C)C[C@H]2OCCCC[C@H](C)Oc3ccc(NC(=O)Nc4ccc5c(c4)OCO5)cc3C(=O)N([C@H](C)CO)C[C@@H]2C)cc1`, the inhibition was 83%.

Consider `O=C(c1ccncc1)N1CCCCN2[C@H](CO)[C@H](c3ccc(-c4ccccc4)cc3)[C@H]2C1`, for which the inhibition was 68.8%. On to `C[C@H]1CCCCO[C@H](CN(C)S(=O)(=O)c2ccc(Cl)cc2)[C@@H](C)CN([C@@H](C)CO)C(=O)c2cc(NC(=O)Nc3ccc4c(c3)OCO4)ccc2O1`, for which the inhibition is 105% (active). As for `O=S(=O)(c1ccccc1)N1CC[C@@H]2[C@H]1c1cc(C#Cc3cccc(F)c3)ccc1N[C@@H]2CO`, the inhibition was 92.6%. `C[C@@H]1CN([C@@H](C)CO)S(=O)(=O)c2ccc(-c3cccc(F)c3)cc2O[C@@H]1CN(C)S(=O)(=O)c1ccccc1`: the inhibition was 94.1%. Regarding `C[C@@H]1CCCCO[C@@H](CN(C)CC2CC2)[C@H](C)CN([C@H](C)CO)C(=O)c2cc(NC(=O)C3CCCCC3)ccc2O1`, the inhibition was 89.3%. For the molecule `O=S(=O)(Cc1ccccc1)N1CCCCN2[C@@H](CO)[C@H](c3ccc(-c4ccccc4)cc3)[C@@H]2C1`, the inhibition was 78.8%. In the case of `COc1ccccc1C#Cc1ccc([C@@H]2[C@H](CO)N3CCCCN(C(=O)C4CCCC4)C[C@@H]23)cc1`, the inhibition is 98.1% (active). Take `C[C@@H]1CN([C@H](C)CO)C(=O)c2cc(NS(=O)(=O)c3cccs3)ccc2O[C@@H](C)CCCCO[C@H]1CN(C)Cc1ccc(C(F)(F)F)cc1`: the inhibition is 112% (active). As to `C[C@@H]1CN([C@H](C)CO)C(=O)c2cccc(NC(=O)NC3CCCCC3)c2O[C@H]1CN(C)Cc1ccc(C(F)(F)F)cc1`, the inhibition is 106% (active). On to `COc1ccc(NC(=O)N(C)C[C@H]2OCCCC[C@H](C)Oc3ccc(NC(=O)Nc4ccc(C(F)(F)F)cc4)cc3C(=O)N([C@@H](C)CO)C[C@@H]2C)cc1`, for which the inhibition is 113% (active).

For the molecule `C[C@H](CO)N1C[C@H](C)[C@H](CN(C)Cc2ccc(-c3ccccc3)cc2)Oc2ccc(NC(=O)Nc3ccc(F)cc3)cc2CC1=O`, the inhibition was 83.3%. To `C[C@H]1CN([C@@H](C)CO)S(=O)(=O)c2ccc(C3=CCCC3)cc2O[C@@H]1CN(C)Cc1ccccc1` belongs 68%. For the molecule `Cc1ccc(S(=O)(=O)Nc2ccc3c(c2)C(=O)N([C@H](C)CO)C[C@H](C)[C@H](CN(C)Cc2ccc(Cl)c(Cl)c2)O3)cc1`, the inhibition was 74%. Consider `CCC(=O)N1CC[C@@H]2[C@@H](CO)N(C)c3ccc(-c4ccc(F)cc4)cc3[C@@H]21`, for which the inhibition is 79.1%. As to `COc1ccc(C#Cc2cnc3c(c2)C(=O)N([C@@H](C)CO)C[C@H](C)[C@@H](CN(C)C(C)=O)O3)cc1`, the inhibition was -5.22%. Regarding `Cc1ccc(S(=O)(=O)Nc2ccc3c(c2)C(=O)N([C@H](C)CO)C[C@H](C)[C@H](CN(C)C(=O)Nc2ccc(F)cc2)OCCCC[C@H](C)O3)cc1`, the inhibition was 71.2%.

With `N#Cc1ccc(-c2ccc3c(c2)[C@@H]2[C@@H](CCN2C(=O)Cc2ccncc2)[C@@H](CO)N3)cc1`, the inhibition is 54.9%. In the case of `C[C@@H]1CCCCO[C@H](CN(C)C(=O)Nc2ccc(C(F)(F)F)cc2)[C@H](C)CN([C@H](C)CO)C(=O)c2cc(NC(=O)Nc3ccc(C(F)(F)F)cc3)ccc2O1`, the inhibition was 115% (active).
